In the EternaBench riboswitch data:

Tested on: MS2 coat protein
Test: apparent Kd, MS2 coat protein; higher = weaker binding; RNA-MaP array
Summary of the method: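 With or without input ligand, designed RNAs transcribed on an Illumina sequencing chip from sequenced DNA templates were incubated at room temperature with fluorescently labeled MS2 coat protein at 1.5 nM to 3 μM. The buffer was Tris-HCl pH 7.5 with KCl, MgCl2, BSA, DTT, tRNA and Tween20, and incubation ran 0.8–1.5 h at the lowest and 10–20 min at the highest concentrations. Apparent Kd is reported as the median of fits to binding curves from individual clusters. Designs measured on fewer than 10 clusters are not included.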

[1] = designed as: OFF switch for flavin mononucleotide, no ligand
[2] = ligand present: flavin mononucleotide, designed as: OFF switch for flavin mononucleotide
[3] = designed as: ON switch for tryptophan, no ligand
[4] = ligand present: tryptophan, designed as: ON switch for tryptophan
[5] = designed as: OFF switch for tryptophan, no ligand
[6] = ligand present: tryptophan, designed as: OFF switch for tryptophan
[7] = designed as: ON switch for flavin mononucleotide, no ligand
[8] = ligand present: flavin mononucleotide, designed as: ON switch for flavin mononucleotide
[9] = designed as: OFF switch for theophylline, no ligand
[10] = ligand present: theophylline, designed as: OFF switch for theophylline

Sequence	apparent Kd [1]	apparent Kd [2]	further results
ACCGUAUGGGAGAAGGAACUAUGUUAGACAUGAGGAUCACCCAUGUUCCAGAAUGUAGGGCUCAGUUAGGAUAUCCAAUUCAGA	0.0111 µM	0.0218 µM	
ACACACAUGAGGAUCACCCAUGUCUAUAUACGAGGACCGGUACGGCCGCCACUCGUGAGAUCGCGAGAGACAGCUUUGGGCUAGU			apparent Kd [3]: 0.0146 µM; apparent Kd [4]: 0.0192 µM
GACAUAUGCUAUGCGCAGGCUACCCUCAGCCGAGGACCGGUACGGCCGCCACUCGUACUACCACAUGAGGAUCACCCAUGUUAUC			apparent Kd [5]: 0.0172 µM; apparent Kd [6]: 0.0182 µM
UAUACUACUGAGGAUAUCCAAUCCCAGAAACAAGGAGAAGGCAGUACAUGAGGAUCACCCAUGUUCCUCGACAU	0.0431 µM	0.127 µM	
CACCUUCGUCAAGGAUAUGCGUAAUGUAUAAUCGCAGAAGGUGACGCGAUCUUCAUAACAUGAGGAUCACCCAUGUGGUGAACU	0.436 µM	0.312 µM	
ACUCCACAUGAGGAUCACCCAUGUUAUAAGUAGGUAGGAUAUCACACAAACUUACAUGGAUGAGAAGGACCGGUCC			apparent Kd [7]: 0.328 µM; apparent Kd [8]: 0.21 µM
CUCGUUUAAGAGGAUAUUUCGUCCGCUCUCGGGAAAGAAGGCUUGACAUGAGGAUCACCCAUGUAUACGUUGGA	0.00946 µM	0.0139 µM	
CCAAAGUAAGGAUAUCGAAGAACCACAACCGACGGAACGAACGAGAAGGUACAUGAGGAUCACCCAUGUGAUAG	0.0116 µM	0.0197 µM	
AGGAAAGAAGAAGGAUAUCAGUUACGGACAUGAGGAUCACCCAUGUACGUAGGGUGAACCCUGAUUGAGAAGGUCUGUGUUUUA			apparent Kd [7]: 0.0231 µM; apparent Kd [8]: 0.0134 µM
UCGCGUCUAGCUCAGGAUAUUGUGCCUGAUACAUGAGGAUCACCCAUGUCCUAAGUGCAAACCAACAAGAAGGGAGCUAAGCAUGU			apparent Kd [7]: 0.0139 µM; apparent Kd [8]: 0.0132 µM
CAUCAGGGAUCAGGAUAUACAAUGGGUACAUGAGGAUCACCCAUGUAGACGCCAACACUGUCAUUGUAGAAGGGAUUGAGCGAA			apparent Kd [7]: 0.0551 µM; apparent Kd [8]: 0.0298 µM
UAGCGAUCUCGUUAAAGGAUCCCAUUUGAUACCAGAGAACUUUGCCUCCCUUGGCAGCAAGUGACAUGAGGAUCACCCAUGUUGA			apparent Kd [9]: 0.0162 µM; apparent Kd [10]: 0.0239 µM
AGGAAUGUCACGGCCGCCACUGACGCUAAAAUGGGCUCGAGCCGACAUGAGGAUCACCCAUGUUCCAGGACCGGGUGAAUCCUGG			apparent Kd [3]: 0.174 µM; apparent Kd [4]: 0.123 µM
GUGAUGCAGCAGAAGGGAUCGCUAAGGUUGUAAUCAGGAUAUGCAGUCGCUAGGGCGCCUCGACAUGAGGAUCACCCAUGUUUG	0.0527 µM	0.0617 µM	
AUAGAGGAUAAAGGAUAUGAGGUGAACAUCGAUUCAGAAGGUUAUCAGGAUACAUGAGGAUCACCCAUGUUUCCUUUGCUGUUG			apparent Kd [7]: 0.0385 µM; apparent Kd [8]: 0.0229 µM
GGUUCCUCAACGGCCGCCACUUACUGGAUUAGUGGACCUACUUGCAACAUGAGGAUCACCCAUGUAAGGACCGGGUUGCUCCCAA			apparent Kd [5]: 0.0682 µM; apparent Kd [6]: 0.0792 µM
GUCAACACAGUAGGAUAUCCAAUGCGUAAGCUCGGAGAAGGACUUAACUAGCAGUUUGAUCGACAUGAGGAUCACCCAUGUAAU	0.0114 µM	0.00996 µM	
AUGUUCGUAAAGAAGGAUCAGGUGAUAUAUGUCAACAUGAGGAUCACCCAUGUGCGGGACGUAAGAUAGGAUAUUUGAGAUCAU	0.0143 µM	0.0108 µM	
AAUCAACUUAGAGGAUAUAAGCUUAAAAUAGGGUUAGAAGGCUAUGGUACUAAUGAUCCGUCAACAUGAGGAUCACCCAUGUAG	0.045 µM	0.0372 µM	
UUACUACAUGAGGAUCACCCAUGUGAAAAUUAAACGAAAAGUUAGGAUAUGAAUGGAAAUGCACCUCAGAAGGAACGCGACAAG			apparent Kd [7]: 0.0184 µM; apparent Kd [8]: 0.0169 µM
UGAUCUGGCGGAGGAUAUAUGCCAGUAAAACUGAUAGAAGGCCGUGAUAUAACAUGAGGAUCACCCAUGUGAGCUCCUUAGCGA	0.0205 µM	0.0181 µM	
GGUGAUUUCCGACGUUUACAUGAGGAUCACCCAUGUAGGUAGAAGGAUAUGUGUAAAAUUGAUAAACAGAAGGUCUUCCGAAUA	0.0122 µM	0.0493 µM	
UAACAUUGCUAGAAGGGCGGUCAUCAGAUGGCCGCAGGAUAUAGACAUGAGGAUCACCCAUGUGAAGGGCAGGUUGUUCUAGUU			apparent Kd [7]: 0.0181 µM; apparent Kd [8]: 0.0225 µM
CGCCUACAGGUGUACUAUUGUGGUGAAGAUACCAGAUAGCCCAAUAUCCCUUGGCAGCUUCAGACAUGAGGAUCACCCAUGUAUC			apparent Kd [9]: 0.0155 µM; apparent Kd [10]: 0.0276 µM
GAACCCAAGGUGAGGAUAUUCGAAGCAACAAAAGGGAAGAAGGCACAUGAGGAUCACCCAUGUAAGAAAGAUAA	0.00835 µM	0.00952 µM	
UAUUAGUUAGAGAAGGUCCUUAGGCCGCGUAAGGAAGGAUAUCUGCAUCACGGGCCUCUGGCAACAUGAGGAUCACCCAUGUGG	0.0968 µM	0.156 µM	
GGAAUGUGAGGAUAUGUUAAGAAGGCGCGACGUUGGGAGACACAGAAGGCACAUGAGGAUCACCCAUGUUAUGA	0.0232 µM	0.0311 µM	

Sequence	apparent Kd [1]	apparent Kd [2]	further results
CGACAGCACAUAGGAUAUCAGCAAGAACUAACAUGAGGAUCACCCAUGUAUGGAUGAACAUAAAAUGAGAAGGAAGGCGAAUUA			apparent Kd [7]: 0.0222 µM; apparent Kd [8]: 0.0179 µM
AUUAACAUGAGGAUCACCCAUGUUUGUCUCCGAGGACCGGUACGGCCGCCACUCGCAGGUUGGAGUCGCUAUAUGGGCGUUCACU			apparent Kd [3]: 0.0446 µM; apparent Kd [4]: 0.0349 µM
UUUGCAGUCGAGAAGGCAAACACAUGAGGAUCACCCAUGUAGACGAGGUAUGUUAUUUCGGGAGUUGAGGAUAUCGUGGUAGGU			apparent Kd [7]: 0.0278 µM; apparent Kd [8]: 0.0138 µM
GCUAAUCCAGGAGGAUAUAGGUUCUUUUCUACACAUGAGGAUCACCCAUGUGCAUCCCGGCGUACCUAGAAGGCCUGUCUAAAA			apparent Kd [7]: 0.026 µM; apparent Kd [8]: 0.0155 µM
AUACCACCUUCGGCCGCCACUAUGUAUGGGUUCCCAACGUUGAAGGACAUGAGGAUCACCCAUGUUAGGACCGGGAAAAGUGCCU			apparent Kd [5]: 0.0879 µM; apparent Kd [6]: 0.161 µM
GUCUGGUCAGGAUAUUCGAGGUGUAACAUGAGGAUCACCCAUGUUUCUUAGCUAGAGGCCGAAGAAGGGACGGGUA	0.0114 µM	0.0101 µM	
GUGCACAUGAGGAUCACCCAUGUCUGUGUAUUCCUGCUACCAGAGGAUAUGGCGUGCGUAGCUUACCAGAAGGCUGGUUGUAUC	0.03 µM	0.0134 µM	
ACAUAUUCCAGAGGAUAUUGUGGUAUCCAGUUAAGGAGAUCUUACAUGAGGAUCACCCAUGUGGACAAGAAGGCUGAACGCUCC			apparent Kd [7]: 0.0216 µM; apparent Kd [8]: 0.0147 µM
CGAUUACAUGAGGAUCACCCAUGUCAGGAUAUAAUUUGCACAGCCGGGCAGGCCGUGGUUAGAAGGGACGUACA	0.00909 µM	0.00875 µM	
AGUCUUCUCGUAAGGAUAUUUAGGAAUUCAUCUCCAAAGAAGGUACAUGAGGAUCACCCAUGUGAAGGGCUUUU	0.0128 µM	0.0248 µM	
CGACGAUCAGAAGGAUAUUAAAUCGUCAAUCUCGUGACAUGAGGAUCACCCAUGUAGCCCGUGGUUAAGAAGGUCUUGGUUGUG	0.0924 µM	0.058 µM	
UAGUAGUAAGGAUAUGCGGCACCGACGCCUCCGAACCGCGGGCAGAAGGUACAUGAGGAUCACCCAUGUGGGUA	0.169 µM	0.116 µM	
UCGGUGUAAGAGAAGGAAGUGUUCGCAGGCCAAGGCUCAUUGGCUACAUGAGGAUCACCCAUGUCUUAGGAUAUCUGCGCUCCG			apparent Kd [7]: 0.0456 µM; apparent Kd [8]: 0.0167 µM
GUGGGCUAGGAGAAGGACGAUCGAAGCCAUAUCGUAGGAUAUCCAUUAAGAUCCCGGACAUGAGGAUCACCCAUGUGGUGAUAG	0.676 µM	0.414 µM	
CACUAUGAGGUCGAUACCAGUACUGAGUUGUACAUGAGGAUCACCCAUGUAAAUGUUCGCUACCCUUGGCAGCGAUAACAUUGCA			apparent Kd (designed as: ON switch for theophylline, no ligand): 0.43 µM; apparent Kd (ligand present: theophylline, designed as: ON switch for theophylline): 0.554 µM
CUCGUGUUAGGAUAUGACGUCCCGCGCUCCGUUAACUAAUUUCAGAAGGAACAUGAGGAUCACCCAUGUUGGUG	0.15 µM	0.0597 µM	
ACCAGGCAAGGAUAUGGUUCUGUAAACAUGAGGAUCACCCAUGUAUUUAAUUCAUGUUGGCCAGAAGGUGCUUUCG	0.0149 µM	0.0133 µM	
AAUUGUGCAGGAUAUUCACAGGUGAACAUGAGGAUCACCCAUGUAGCAUGAGGUGUAAUCGAAGAAGGGCAGGUCC	0.109 µM	0.0728 µM	
ACUGCGCACGGGCUCCACAUGAGGAUCACCCAUGUUGAACUGAGAAGGGAAAGAAGAAACUACAUUCAGGAUAUCAUUUCACCA	0.0445 µM	0.0466 µM	
UCAUAGUCAGGAUAUUUAUUUGGCGGAGACUGCGGCCACCGAAAGAAGGGACAUGAGGAUCACCCAUGUAUCGG	0.0163 µM	0.0269 µM	
GCUUUAUUAGGAUAUGUAACCGUUAACAUGAGGAUCACCCAUGUUGAUUCUCAAGAGACCACAGAAGGAAUAAAAG	0.289 µM	0.24 µM	
GCCAAGCUCUAAGGAUAUGUUCACACCGGUGAGACAGAAGGUAGUAGUGUACUGCACAUGAGGAUCACCCAUGUAAACGGAUAA			apparent Kd [7]: 0.0642 µM; apparent Kd [8]: 0.0149 µM
GCACUUAUAGCAGGAUAUCUUUAAACACCGAAAGGUAGCGGUACAUGAGGAUCACCCAUGUCAACAGAGAAGGGCUCAUAGUCU			apparent Kd [7]: 0.0111 µM; apparent Kd [8]: 0.00863 µM
CACGAUCGUGAAGGAUAUCGACAUGAGGAUCACCCAUGUUACUCUUACAUCUAUGGUUCAAGUGCCGAGAAGGUCACAGAGGCA	0.0138 µM	0.018 µM	
GUAACGGAAGGAUAUACGCUUUAAUGGACAGGUUCGAUGGCACAUGAGGAUCACCCAUGUAGAAGGUCCCUAAA	0.0108 µM	0.0134 µM	
AUAUCUUCCACGGCCGCCACUGAAUGGUGCCCAAGGUCGAUCGCAGACAUGAGGAUCACCCAUGUCAGGACCGGGUGGUACUACG			apparent Kd [5]: 0.0147 µM; apparent Kd [6]: 0.033 µM
CGGCAGAAAGUGAGGAUAUCGGUUGUAUGAGGAGACGAGAAGGCACAUGAGGAUCACCCAUGUUAGUAGUCCAC	0.00954 µM	0.0088 µM	
